# Source: ChEMBL document CHEMBL1177643, “Synthesis, DNA-binding ability and anticancer activity of benzothiazole/benzoxazole-pyrrolo[2,1-c][1,4]benzodiazepine conjugates” (Bioorg Med Chem, 2010)
# Assays:
# [1] = tested on: SF-268; assay: Growth inhibition of human SF268 cells after 48 hrs by sulforhodamine B assay; type: functional; conditions: SF-268, 48 h
# Procedure, shortened: (§1)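 Panel of 60 human cancer cell lines; for each compound, dose–response curves per cell line measured at a minimum of five concentrations at 10-fold dilutions. Cells exposed continuously to drug for 48 h, and growth was read out by sulforhodamine B staining.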
# [2] = tested on: SNB-75; assay: Growth inhibition of human SNB75 cells after 48 hrs by sulforhodamine B assay; type: functional; conditions: SNB-75, 48 h; procedure, shortened: as §1
# [3] = tested on: OVCAR-5; assay: Growth inhibition of human OVCAR5 cells after 48 hrs by sulforhodamine B assay; type: functional; conditions: OVCAR-5, 48 h; procedure, shortened: as §1
# [4] = tested on: A-375; assay: Cell cycle arrest in human A375 cells assessed as accumulation at G0 phase at 2 uM after 24 hrs using propidium iodide staining by flow cytometry; type: functional
# Procedure, shortened: (§2)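 A375 cells (5×10^5) grown 24 h, then exposed to compound 24 h (DMSO control). Trypsin–EDTA harvest, fixed in ice-cold 70% ethanol at 4 °C 30 min, RNase A 37 °C 30 min, propidium iodide staining. DNA content measured by flow cytometry on 20,000 events, gated as sub-G1/G0, G1, S and G2/M.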
# [5] = tested on: CCRF-CEM; assay: Growth inhibition of human CCRF-CEM cells after 48 hrs by sulforhodamine B assay; type: functional
# Procedure, shortened: (§3)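 Dose–response in each cell line over at least five concentrations at 10-fold dilutions, with 48 h continuous exposure and sulforhodamine B read-out.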
# [6] = tested on: MOLT-4; assay: Growth inhibition of human MOLT4 cells after 48 hrs by sulforhodamine B assay; type: functional; conditions: MOLT-4, 48 h; procedure, shortened: as §1
# [7] = tested on: A-375; assay: Cell cycle arrest in human A375 cells assessed as accumulation at G2/M phase at 2 uM after 24 hrs using propidium iodide staining by flow cytometry; type: functional; procedure, shortened: as §2
# [8] = tested on: RXF 393; assay: Growth inhibition of human RXF393 cells after 48 hrs by sulforhodamine B assay; type: functional; conditions: RXF 393, 48 h; procedure, shortened: as §1
# [9] = tested on: UACC-257; assay: Growth inhibition of human UACC257 cells after 48 hrs by sulforhodamine B assay; type: functional; conditions: UACC-257, 48 h; procedure, shortened: as §1
# [10] = tested on: NCI-H460; assay: Growth inhibition of human NCI-H460 cells after 48 hrs by sulforhodamine B assay; type: functional; conditions: NCI-H460, 48 h; procedure, shortened: as §1
# [11] = tested on: SNB-19; assay: Growth inhibition of human SNB19 cells after 48 hrs by sulforhodamine B assay; type: functional; conditions: SNB-19, 48 h; procedure, shortened: as §1
# [12] = tested on: SR; assay: Growth inhibition of human SR cells after 48 hrs by sulforhodamine B assay; type: functional; procedure, shortened: as §1
# [13] = tested on: SF-295; assay: Growth inhibition of human SF295 cells after 48 hrs by sulforhodamine B assay; type: functional; conditions: SF-295, 48 h; procedure, shortened: as §1
# [14] = tested on: A-375; assay: Cell cycle arrest in human A375 cells assessed as accumulation at G1 phase at 2 uM after 24 hrs using propidium iodide staining by flow cytometry; type: functional; procedure, shortened: as §2
# [15] = tested on: A-375; assay: Cell cycle arrest in human A375 cells assessed as accumulation at S phase at 2 uM after 24 hrs using propidium iodide staining by flow cytometry; type: functional; procedure, shortened: as §2
# [16] = tested on: A498; assay: Growth inhibition of human A498 cells after 48 hrs by sulforhodamine B assay; type: functional; conditions: A498, 48 h; procedure, shortened: as §3
# [17] = tested on: SW-620; assay: Growth inhibition of human SW620 cells after 48 hrs by sulforhodamine B assay; type: functional; conditions: SW-620, 48 h; procedure, shortened: as §1
# [18] = tested on: HOP-62; assay: Growth inhibition of human HOP62 cells after 48 hrs by sulforhodamine B assay; type: functional; conditions: HOP-62, 48 h; procedure, shortened: as §1
# [19] = tested on: M14; assay: Growth inhibition of human M14 cells after 48 hrs by sulforhodamine B assay; type: functional; conditions: M14, 48 h; procedure, shortened: as §1
# [20] = tested on: A549; assay: Growth inhibition of human A549 cells after 48 hrs by sulforhodamine B assay; type: functional; conditions: A549, 48 h; procedure, shortened: as §3
# [21] = tested on: OVCAR-4; assay: Growth inhibition of human OVCAR4 cells after 48 hrs by sulforhodamine B assay; type: functional; conditions: OVCAR-4, 48 h; procedure, shortened: as §1
# [22] = tested on: KM12; assay: Growth inhibition of human KM12 cells after 48 hrs by sulforhodamine B assay; type: functional; conditions: KM12, 48 h; procedure, shortened: as §1
# [23] = tested on: MCF7; assay: Growth inhibition of human MCF7 cells after 48 hrs by sulforhodamine B assay; type: functional; conditions: MCF7, 48 h; procedure, shortened: as §1
# [24] = tested on: NCI-H322M; assay: Growth inhibition of human NCI-H322M cells after 48 hrs by sulforhodamine B assay; type: functional; procedure, shortened: as §1
# [25] = tested on: NCI-H522; assay: Growth inhibition of human NCI-H522 cells after 48 hrs by sulforhodamine B assay; type: functional; conditions: NCI-H522, 48 h; procedure, shortened: as §1
# [26] = tested on: BT-549; assay: Growth inhibition of human BT549 cells after 48 hrs by sulforhodamine B assay; type: functional; conditions: BT-549, 48 h; procedure, shortened: as §3
# [27] = tested on: UO-31; assay: Growth inhibition of human UO31 cells after 48 hrs by sulforhodamine B assay; type: functional; conditions: UO-31, 48 h; procedure, shortened: as §1
# [28] = tested on: SK-MEL-5; assay: Growth inhibition of human SK-MEL-5 cells after 48 hrs by sulforhodamine B assay; type: functional; conditions: SK-MEL-5, 48 h; procedure, shortened: as §1
# [29] = tested on: MDA-MB-435; assay: Growth inhibition of human MDA-MB-435 cells after 48 hrs by sulforhodamine B assay; type: functional; conditions: MDA-MB-435, 48 h; procedure, shortened: as §1
# [30] = tested on: A-375; assay: Cell cycle arrest in human A375 cells assessed as accumulation at G0/G1 phase at 2 uM after 24 hrs using propidium iodide staining by flow cytometry; type: functional; procedure, shortened: as §2
# [31] = tested on: UACC-62; assay: Growth inhibition of human UACC62 cells after 48 hrs by sulforhodamine B assay; type: functional; conditions: UACC-62, 48 h; procedure, shortened: as §1
# [32] = tested on: MDA-MB-231; assay: Growth inhibition of human MDA-MB-231 cells after 48 hrs by sulforhodamine B assay; type: functional; conditions: MDA-MB-231, 48 h; procedure, shortened: as §1
# [33] = tested on: ACHN; assay: Growth inhibition of human ACHN cells after 48 hrs by sulforhodamine B assay; type: functional; procedure, shortened: as §3
# [34] = tested on: OVCAR-8; assay: Growth inhibition of human OVCAR8 cells after 48 hrs by sulforhodamine B assay; type: functional; conditions: OVCAR-8, 48 h; procedure, shortened: as §1
# [35] = tested on: HCC 2998; assay: Growth inhibition of human HCC2998 cells after 48 hrs by sulforhodamine B assay; type: functional; conditions: HCC 2998, 48 h; procedure, shortened: as §1
# [36] = tested on: HCT-116; assay: Growth inhibition of human HCT116 cells after 48 hrs by sulforhodamine B assay; type: functional; conditions: HCT-116, 48 h; procedure, shortened: as §1
# [37] = Growth inhibition of human […] cells after 48 hrs by sulforhodamine B assay; type: functional; procedure, shortened: as §1
# [38] = tested on: Calf thymus DNA; assay: Binding affinity to calf thymus duplex-form DNA assessed as melting temperature at 1:5 compound/DNA ratio after 18 hrs; type: nucleic-acid assay; conditions: Bos taurus
# [39] = tested on: U-251; assay: Growth inhibition of human U251 cells after 48 hrs by sulforhodamine B assay; type: functional; conditions: U-251, 48 h; procedure, shortened: as §1
# [40] = tested on: K562; assay: Growth inhibition of human K562 cells after 48 hrs by sulforhodamine B assay; type: functional; conditions: K562, 48 h; procedure, shortened: as §1
# [41] = tested on: COLO 205; assay: Growth inhibition of human COLO205 cells after 48 hrs by sulforhodamine B assay; type: functional; conditions: COLO 205, 48 h; procedure, shortened: as §3
# [42] = tested on: HCT-15; assay: Growth inhibition of human HCT15 cells after 48 hrs by sulforhodamine B assay; type: functional; conditions: HCT-15, 48 h; procedure, shortened: as §1
# [43] = tested on: LOX IMVI; assay: Growth inhibition of human LOXIMVI cells after 48 hrs by sulforhodamine B assay; type: functional; procedure, shortened: as §1
# [44] = tested on: T47D; assay: Growth inhibition of human T47D cells after 48 hrs by sulforhodamine B assay; type: functional; procedure, shortened: as §1
# [45] = tested on: HOP-92; assay: Growth inhibition of human HOP92 cells after 48 hrs by sulforhodamine B assay; type: functional; conditions: HOP-92, 48 h; procedure, shortened: as §1
compound,measurement,setting,value
COc1cc(-c2nc3ccccc3s2)ccc1OCCCCCOc1cc2c(cc1OC)C(=O)N1CCC[C@H]1C=N2,GI50,[1],347 nM
same,GI50,[2],145 nM
same,GI50,[3],70.8 nM
same,Activity,[4],26.75%
same,GI50,[5],21.9 nM
same,GI50,[6],43.6 nM
same,Activity,[7],3.1%
same,GI50,[8],51.3 nM
same,GI50,[9],186 nM
same,GI50,[10],39.8 nM
same,GI50,[11],219 nM
same,GI50,[12],17.4 nM
same,GI50,[13],67.6 nM
same,Activity,[14],67.04%
same,Activity,[15],3.11%
same,GI50,[16],174 nM
same,GI50,[17],56.2 nM
same,GI50,[18],45.7 nM
same,GI50,[19],39.8 nM
same,GI50,[20],240 nM
same,GI50,[21],288 nM
same,GI50,[22],166 nM
same,GI50,[23],19.1 nM
same,GI50,[24],302 nM
same,GI50,[25],41.7 nM
same,GI50,[26],21.9 nM
same,GI50,[27],200 nM
same,GI50,[28],24.6 nM
same,GI50,[29],85.1 nM
same,Activity,[30],93.79%
same,GI50,[31],81.3 nM
same,GI50,[32],89.1 nM
same,GI50,[33],53.7 nM
same,GI50,[34],141 nM
same,GI50,[35],126 nM
same,GI50,[36],38.9 nM
same,GI50,[37],74.1 nM
same,ΔTm,[38],6.3 °C
same,GI50,[39],33.9 nM
same,GI50,[40],20.4 nM
same,GI50,[41],60.3 nM
same,GI50,[42],224 nM
same,GI50,[43],18.2 nM
same,GI50,[44],14.1 nM
same,GI50,[45],44.7 nM
